Results published in ChEMBL document CHEMBL4359903, “1,2,4-Oxadiazole derivatives targeting EGFR and c-Met degradation in TKI resistant NSCLC” (Eur J Med Chem, 2019).
Active and inactive are the calls of the source. No cut-off for these calls is given here.

Columns and labels:
[1] = test system: MDA-MB-231; assay: Antiproliferative activity against human MDA-MB-231 cells assessed as reduction in cell viability incubated for 72 hrs by MTT assay; assay type: functional, cell-based; conditions: MDA-MB-231, 72 h
Summary of the method: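 MTT viability assay after 72 h of drug exposure. Cells seeded at 5000 per well in 10% FBS and left overnight, then treated in 5% FBS. MTT added for 1 h, dye dissolved in DMSO, absorbance read at 570 nm. Viability given relative to vehicle-treated cells.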

[2] = target: Hepatocyte growth factor receptor (Homo sapiens) (UniProt P08581); assay: Induction of c-MET degradation in human MDA-MB-231 cells assessed as reduction in c-Met expression incubated for 48 hrs by immunoblot analysis; assay type: cell-based
Hepatocyte growth factor receptor (Homo sapiens), sequence (P08581 whole entry): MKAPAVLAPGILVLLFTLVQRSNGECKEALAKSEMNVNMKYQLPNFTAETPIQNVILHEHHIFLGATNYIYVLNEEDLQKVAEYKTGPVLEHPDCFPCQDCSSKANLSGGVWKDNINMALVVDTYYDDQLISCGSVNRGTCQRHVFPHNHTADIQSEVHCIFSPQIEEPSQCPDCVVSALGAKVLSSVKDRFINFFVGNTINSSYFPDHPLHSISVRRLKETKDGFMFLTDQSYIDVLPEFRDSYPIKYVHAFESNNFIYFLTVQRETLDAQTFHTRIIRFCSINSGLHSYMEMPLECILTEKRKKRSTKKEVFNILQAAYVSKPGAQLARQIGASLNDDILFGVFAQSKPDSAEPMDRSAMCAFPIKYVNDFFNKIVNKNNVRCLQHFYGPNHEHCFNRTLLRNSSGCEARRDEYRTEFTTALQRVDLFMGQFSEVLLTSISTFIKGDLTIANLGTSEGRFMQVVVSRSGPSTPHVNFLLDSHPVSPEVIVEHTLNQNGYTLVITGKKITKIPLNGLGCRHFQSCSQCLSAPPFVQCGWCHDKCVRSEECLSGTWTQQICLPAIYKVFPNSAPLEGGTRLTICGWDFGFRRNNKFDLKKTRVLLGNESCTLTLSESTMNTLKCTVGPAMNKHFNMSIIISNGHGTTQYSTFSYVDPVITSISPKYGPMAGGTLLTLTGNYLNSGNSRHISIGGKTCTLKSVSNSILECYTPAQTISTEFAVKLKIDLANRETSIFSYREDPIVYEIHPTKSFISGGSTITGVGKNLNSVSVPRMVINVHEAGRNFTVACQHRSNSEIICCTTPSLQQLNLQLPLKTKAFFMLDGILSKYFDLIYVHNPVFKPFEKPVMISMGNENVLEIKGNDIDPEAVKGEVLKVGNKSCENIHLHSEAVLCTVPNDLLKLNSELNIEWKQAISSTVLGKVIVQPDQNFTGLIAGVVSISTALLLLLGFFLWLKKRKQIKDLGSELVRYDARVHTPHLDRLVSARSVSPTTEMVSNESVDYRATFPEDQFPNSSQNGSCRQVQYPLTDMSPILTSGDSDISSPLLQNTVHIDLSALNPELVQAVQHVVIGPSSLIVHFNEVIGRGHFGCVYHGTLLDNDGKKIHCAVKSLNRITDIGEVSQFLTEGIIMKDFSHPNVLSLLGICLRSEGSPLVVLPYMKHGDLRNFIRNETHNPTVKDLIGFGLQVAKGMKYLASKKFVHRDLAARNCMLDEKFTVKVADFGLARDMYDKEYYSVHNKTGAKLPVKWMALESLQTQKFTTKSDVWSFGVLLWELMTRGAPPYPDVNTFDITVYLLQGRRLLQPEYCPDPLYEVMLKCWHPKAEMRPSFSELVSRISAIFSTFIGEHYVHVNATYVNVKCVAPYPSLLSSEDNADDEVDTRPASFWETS
Summary of the method: (§1)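 After 48 h treatment, cells were scraped and lysed in 1% SDS, 50 mM Tris-HCl pH 8.0, 10 mM EDTA with protease and phosphatase inhibitors. Lysates sonicated, protein measured by BCA, equal amounts run on SDS-PAGE and blotted to nitrocellulose. Primary antibodies (EGFR, c-Met, S473-Akt, Akt, GAPDH) used at 1:1000 overnight at 4 °C, HRP secondaries at 1:5000, ECL detection.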

[3] = target: Epidermal growth factor receptor (Homo sapiens) (UniProt P00533); assay: Induction of EGFR degradation in human MDA-MB-231 cells assessed as reduction in EGFR expression incubated for 48 hrs by immunoblot analysis; assay type: cell-based; summary of the method: as §1
Epidermal growth factor receptor (Homo sapiens), sequence (P00533 whole entry): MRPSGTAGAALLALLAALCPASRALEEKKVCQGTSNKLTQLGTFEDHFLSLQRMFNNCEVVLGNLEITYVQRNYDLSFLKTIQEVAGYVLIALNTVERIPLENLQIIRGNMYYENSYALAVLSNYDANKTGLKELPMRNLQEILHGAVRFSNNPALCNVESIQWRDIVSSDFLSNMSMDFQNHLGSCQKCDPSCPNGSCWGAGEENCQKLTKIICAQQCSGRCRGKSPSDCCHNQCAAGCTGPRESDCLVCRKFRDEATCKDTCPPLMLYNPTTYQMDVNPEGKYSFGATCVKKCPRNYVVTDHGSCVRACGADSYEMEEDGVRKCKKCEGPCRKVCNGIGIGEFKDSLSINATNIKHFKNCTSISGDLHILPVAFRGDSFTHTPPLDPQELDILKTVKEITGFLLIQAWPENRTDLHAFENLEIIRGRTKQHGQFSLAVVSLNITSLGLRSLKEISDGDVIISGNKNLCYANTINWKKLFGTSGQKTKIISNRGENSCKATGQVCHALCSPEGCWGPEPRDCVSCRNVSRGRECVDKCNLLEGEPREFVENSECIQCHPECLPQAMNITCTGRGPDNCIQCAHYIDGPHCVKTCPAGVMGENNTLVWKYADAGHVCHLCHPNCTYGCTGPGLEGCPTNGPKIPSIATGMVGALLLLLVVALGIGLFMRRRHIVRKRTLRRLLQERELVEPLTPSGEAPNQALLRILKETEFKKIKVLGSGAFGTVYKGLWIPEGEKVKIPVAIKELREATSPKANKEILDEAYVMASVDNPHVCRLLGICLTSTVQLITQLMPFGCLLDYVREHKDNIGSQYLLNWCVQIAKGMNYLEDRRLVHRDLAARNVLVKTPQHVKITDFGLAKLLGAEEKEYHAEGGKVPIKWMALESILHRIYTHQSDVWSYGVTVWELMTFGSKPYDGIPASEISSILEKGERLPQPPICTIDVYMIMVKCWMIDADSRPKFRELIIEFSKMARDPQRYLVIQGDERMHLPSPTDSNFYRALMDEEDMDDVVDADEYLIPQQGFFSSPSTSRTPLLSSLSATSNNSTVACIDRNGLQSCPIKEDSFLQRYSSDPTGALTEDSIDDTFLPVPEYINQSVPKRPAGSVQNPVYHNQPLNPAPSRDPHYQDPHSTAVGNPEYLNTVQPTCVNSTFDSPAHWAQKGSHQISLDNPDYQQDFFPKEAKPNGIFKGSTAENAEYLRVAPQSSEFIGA

[4] = test system: MDA-MB-231; assay: Growth inhibition of human MDA-MB-231 cells incubated for 3 days by CellTiter 96 aqueous nonradioactive cell proliferation assay; assay type: functional; conditions: MDA-MB-231, 72 h
[5] = test system: NCI-H1975; assay: Growth inhibition of human NCI-H1975 cells incubated for 3 days by CellTiter 96 aqueous nonradioactive cell proliferation assay; assay type: functional; conditions: NCI-H1975, 72 h
[6] = test system: CL97; assay: Antiproliferative activity against human CL97 cells harbouring EGFR G719A/T790M mutant assessed as reduction in cell viability incubated for 72 hrs by MTT assay; assay type: functional, cell-based; conditions: CL97, 72 h
[7] = test system: PC-9; assay: Antiproliferative activity against human PC9 cells harbouring EGFR delE746-A750 mutant assessed as reduction in cell viability incubated for 72 hrs by MTT assay; assay type: functional, cell-based; conditions: PC-9, 72 h
[8] = Antiproliferative activity against human CL68 cells harbouring EGFR delE746-A750/T790M mutant assessed as reduction in cell viability incubated for 72 hrs by MTT assay; assay type: functional, cell-based
[9] = test system: NCI-H1975; assay: Antiproliferative activity against human NCI-H1975 cells harbouring EGFR L858R/T790M double mutant assessed as reduction in cell viability incubated for 72 hrs by MTT assay; assay type: functional, cell-based; conditions: NCI-H1975, 72 h
[10] = test system: A549; assay: Antiproliferative activity against wild type human A549 cells assessed as reduction in cell viability incubated for 72 hrs by MTT assay; assay type: functional, cell-based; conditions: A549, 72 h

| IC50 [1] [µM] | SMILES | also measured |
| --- | --- | --- |
| > 10 | C#Cc1cccc(NC(=O)Nc2cccc(-c3nc(-c4ccc(NC(=O)c5cccnc5)cc4Cl)no3)c2)c1 |  |
| 2.8 | NC(=O)Nc1ccc(S(=O)(=O)Nc2cccc(-c3nc(-c4ccc(NC(=O)c5cccnc5)cc4Cl)no3)c2)cc1 |  |
| 0.7 | CS(=O)(=O)Nc1ccc(NC(=O)Nc2cccc(-c3nc(-c4ccc(NC(=O)c5cccnc5)cc4Cl)no3)c2)cc1Br |  |
| 1.9 | O=C(Nc1cccc(-c2nc(-c3ccc(NC(=O)c4cccnc4)cc3Cl)no2)c1)Nc1ccc(Cl)c(C(F)(F)F)c1 |  |
| > 10 | CS(=O)(=O)Nc1cccc(NC(=O)Nc2cccc(-c3nc(-c4ccc(NC(=O)c5cccnc5)cc4Cl)no3)c2)c1 |  |
| 6.7 | COc1cccc(NC(=O)Nc2cccc(-c3nc(-c4ccc(NC(=O)c5cccnc5)cc4Cl)no3)c2)c1 |  |
| > 10 | NS(=O)(=O)c1ccc(NC(=O)Nc2cccc(-c3nc(-c4ccc(NC(=O)c5cccnc5)cc4Cl)no3)c2)cc1 |  |
| 1.9 | O=C(Nc1cccc(-c2nc(-c3ccc(NC(=O)c4cccnc4)cc3Cl)no2)c1)Nc1cc(C(F)(F)F)cc(C(F)(F)F)c1 |  |
| > 10 | O=C(Nc1ccc(Cl)cc1)Nc1cccc(-c2nc(-c3ccc(NC(=O)c4cccnc4)cc3Cl)no2)c1 |  |
| 5.8 | O=C(Nc1ccc(-c2noc(-c3cccc(NS(=O)(=O)c4ccc(NC(=O)N5CCCC5)cc4)c3)n2)c(Cl)c1)c1cccnc1 |  |
| > 10 | O=C(Nc1ccc(-c2noc(-c3cccc(NS(=O)(=O)c4ccccc4)c3)n2)c(Cl)c1)c1cccnc1 |  |
| 0.6 | CS(=O)(=O)Nc1ccc(NC(=O)Nc2cccc(-c3nc(-c4ccc(NC(=O)c5cccnc5)cc4Cl)no3)c2)cc1Cl | Activity [2]: Active; Activity [3]: inactive |
| 0.7 | CS(=O)(=O)Nc1ccc(NC(=O)Nc2cccc(-c3nc(-c4ccc(NC(=O)c5cccnc5)cc4Cl)no3)c2)cc1C(F)(F)F |  |
| 3.4 | NC(=O)Nc1ccc(NC(=O)Nc2cccc(-c3nc(-c4ccc(NC(=O)c5cccnc5)cc4Cl)no3)c2)cc1C(F)(F)F |  |
| > 10 | O=C(Nc1ccc(-c2noc(-c3cccc(NS(=O)(=O)c4ccc(NC(=O)N5CCOCC5)cc4)c3)n2)c(Cl)c1)c1cccnc1 |  |
| > 10 | Cc1ccc(S(=O)(=O)Nc2cccc(-c3nc(-c4ccc(NC(=O)c5cccnc5)cc4Cl)no3)c2)cc1 |  |
| > 10 | O=C(Nc1ccc(-c2noc(-c3cccc(NS(=O)(=O)c4ccc(C(F)(F)F)cc4)c3)n2)c(Cl)c1)c1cccnc1 |  |
| > 10 | CC(=O)Nc1ccc(S(=O)(=O)Nc2cccc(-c3nc(-c4ccc(NC(=O)c5cccnc5)cc4Cl)no3)c2)cc1C |  |
| > 10 | O=C(Nc1ccc(-c2noc(-c3cccc(NS(=O)(=O)c4ccc(NC(=O)N5CCCCC5)cc4)c3)n2)c(Cl)c1)c1cccnc1 |  |
| > 10 | COc1cccc(S(=O)(=O)Nc2cccc(-c3nc(-c4ccc(NC(=O)c5cccnc5)cc4Cl)no3)c2)c1 |  |
| > 10 | COc1cc(-c2noc(-c3cccc(NS(=O)(=O)c4ccc(NC(C)=O)cc4)c3)n2)ccc1NC(=O)c1cccnc1 |  |
| 1.3 | CNC(=O)Nc1ccc(S(=O)(=O)Nc2cccc(-c3nc(-c4ccc(NC(=O)c5cccnc5)cc4Cl)no3)c2)cc1 |  |
| 8.9 | NS(=O)(=O)Nc1ccc(NC(=O)Nc2cccc(-c3nc(-c4ccc(NC(=O)c5cccnc5)cc4Cl)no3)c2)cc1 |  |
| > 10 | O=C(Nc1ccccc1)Nc1cccc(-c2nc(-c3ccc(NC(=O)c4cccnc4)cc3Cl)no2)c1 |  |
| 2.5 | CC(=O)Nc1ccc(S(=O)(=O)Nc2cccc(-c3nc(-c4ccc(NC(=O)c5cccnc5)cc4Cl)no3)c2)cc1 |  |
| 1.7 | COc1ccc(NC(=O)Nc2cccc(-c3nc(-c4ccc(NC(=O)c5cccnc5)cc4Cl)no3)c2)cc1C(F)(F)F | Activity [2]: Active; Activity [3]: inactive |

Second part, the molecule before the results:

| SMILES | IC50 [1] [µM] | also measured |
| --- | --- | --- |
| CCNC(=O)Nc1ccc(S(=O)(=O)Nc2cccc(-c3nc(-c4ccc(NC(=O)c5cccnc5)cc4Cl)no3)c2)cc1 | 3.1 |  |
| O=C(Nc1cccc(-c2nc(-c3ccc(NC(=O)c4cccnc4)cc3Cl)no2)c1)Nc1ccc(NC(=O)c2cccs2)c(C(F)(F)F)c1 | 2.9 |  |
| O=C(Nc1cccc(-c2nc(-c3ccc(NC(=O)c4cccnc4)cc3Cl)no2)c1)Nc1ccc(NC(=O)C2CCCC2)c(C(F)(F)F)c1 | 0.3 | Activity [2]: Active; Activity [3]: Active |
| CC(=O)Nc1ccc(S(=O)(=O)Nc2cccc(-c3nc(-c4ccc(NC(=O)c5cccnc5)c(Cl)c4)no3)c2)cc1 | 4.5 |  |
| CCN(CC)C(=O)Nc1ccc(S(=O)(=O)Nc2cccc(-c3nc(-c4ccc(NC(=O)c5cccnc5)cc4Cl)no3)c2)cc1 | 8.7 |  |
| CC(=O)Nc1ccc(S(=O)(=O)Nc2cccc(-c3nc(-c4ccc(NC(=O)c5cccnc5)cc4)no3)c2)cc1 | 5.2 |  |
| CC(C)c1cc(C(=O)N2CCc3sccc3C2)c(O)cc1O |  | GI50 [4]: 0.478 µM; GI50 [5]: 1.67 µM |
| O=C(Nc1ccc(S(=O)(=O)Nc2cccc(-c3nc(-c4ccc(NC(=O)c5cccnc5)cc4Cl)no3)c2)cc1)NC1CCCC1 | > 10 |  |
| O=C(Nc1cccc(-c2nc(-c3ccc(NC(=O)c4cccnc4)cc3Cl)no2)c1)c1ccccc1 | 12.8 |  |
| CC(=O)Nc1ccc(NC(=O)Nc2cccc(-c3nc(-c4ccc(NC(=O)c5cccnc5)cc4Cl)no3)c2)cc1Cl | > 10 |  |
| O=C(Nc1ccc(-c2noc(-c3cccc(NS(=O)(=O)c4cccc(Cl)c4)c3)n2)c(Cl)c1)c1cccnc1 | > 10 |  |
| C#Cc1cccc(Nc2ncnc3cc(OCCOC)c(OCCOC)cc23)c1 [ERLOTINIB] |  | IC50 [6]: > 20 µM; IC50 [7]: 0.1 µM; IC50 [8]: 5 µM; IC50 [9]: 10 µM |
| O=C(Nc1ccc(NS(=O)(=O)C2CC2)cc1)Nc1cccc(-c2nc(-c3ccc(NC(=O)c4cccnc4)cc3Cl)no2)c1 | 0.3 | Activity [2]: Active; Activity [3]: Active |
| COc1cc(NC(=O)c2cccnc2)ccc1-c1noc(-c2cccc(NS(=O)(=O)c3ccc(NC(C)=O)cc3)c2)n1 | > 10 |  |
| COc1ccc(NC(=O)Nc2cccc(-c3nc(-c4ccc(NC(=O)c5cccnc5)cc4Cl)no3)c2)cc1 | 3 |  |
| CC(=O)Nc1ccc(S(=O)(=O)Nc2cccc(-c3nc(-c4ccc(NC(=O)c5cccnc5)cc4Cl)no3)c2)cc1Cl | > 10 |  |
| C=CC(=O)Nc1cc(Nc2nccc(-c3cn(C)c4ccccc34)n2)c(OC)cc1N(C)CCN(C)C [OSIMERTINIB] |  | IC50 [10]: 5 µM; IC50 [6]: 0.1 µM; IC50 [7]: < 0.01 µM; IC50 [8]: 0.01 µM; IC50 [9]: […] |
| CN(C)C/C=C/C(=O)Nc1cc2c(Nc3ccc(F)c(Cl)c3)ncnc2cc1O[C@H]1CCOC1 [AFATINIB] |  | IC50 [10]: 5 to 10 µM; IC50 [6]: 0.1 µM; IC50 [7]: < 0.01 µM; IC50 [8]: 0.1 µM; IC50 [9]: 1 µM |
| NS(=O)(=O)c1ccc(S(=O)(=O)Nc2cccc(-c3nc(-c4ccc(NC(=O)c5cccnc5)cc4Cl)no3)c2)cc1 | > 10 |  |
| O=C(Nc1cccc(-c2nc(-c3ccc(NC(=O)c4cccnc4)cc3Cl)no2)c1)Nc1cccc(C(F)(F)F)c1 | 1.9 | Activity [2]: Active; Activity [3]: inactive |
| CC(=O)Nc1ccc(NC(=O)Nc2cccc(-c3nc(-c4ccc(NC(=O)c5cccnc5)cc4Cl)no3)c2)cc1 | > 10 |  |
| CS(=O)(=O)Nc1ccc(NC(=O)Nc2cccc(-c3nc(-c4ccc(NC(=O)c5cccnc5)cc4Cl)no3)c2)cc1 | 0.6 | Activity [2]: Active; Activity [3]: inactive |
| C#Cc1ccc(NC(=O)Nc2cccc(-c3nc(-c4ccc(NC(=O)c5cccnc5)cc4Cl)no3)c2)cc1 | > 10 |  |
| CC(=O)Nc1ccc(S(=O)(=O)Nc2cccc(-c3nc(-c4ccc(NC(=O)c5cccnc5)c(C(F)(F)F)c4)no3)c2)cc1 | > 10 |  |
| CC(=O)Nc1ccc(NC(=O)Nc2cccc(-c3nc(-c4ccc(NC(=O)c5cccnc5)cc4Cl)no3)c2)cc1Br | 1 |  |
| Cc1ccc(NC(=O)Nc2cccc(-c3nc(-c4ccc(NC(=O)c5cccnc5)cc4Cl)no3)c2)cc1 | 3.5 |  |
| CC(=O)Nc1ccc(S(=O)(=O)Nc2cccc(-c3nc(-c4ccc(NC(=O)c5cccnc5)cc4C(F)(F)F)no3)c2)cc1 | > 10 |  |
